The record followed here is PubChem BioAssay AID602317 (Southern Research Specialized Biocontainment Screening …, 2012).

Inconclusive results are not listed. The source made the active and inactive calls.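 Rule for the calls: active = viability under 80% at one or more tested concentrations, read as toxic; inconclusive = replicate runs disagree on whether the viability cutoff is met; inactive = viability stays at 80% or higher at every dose.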

System in the first test: not listed separately
In words: Vero E6 cell cytotoxicity, dose response, cytotoxicity control for PfM17LAP inhibitor project, set 3 (AID 602317). The following applies: Vero E6 viability, CellTiter-Glo luminescence, 72 h; at 50 µM (top of the series). The procedure, abridged:
(§1)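 System: Vero E6 cells / Benchmarks: DMSO vehicle wells / Evaluation: % viability vs DMSO wells, CC50 from bounded 4-parameter fit / Measured by: CellTiter-Glo luminescence / Incubation: 72 h compound exposure at 37 °C, 5% CO2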
One may read the viability as a read-out of living cells in per cent, often relative to untreated cells. In the case of `COc1ccc(CCN(C)c2ccnc3ccccc23)cc1OC`, the viability is 84.9% (inactive).

Turning to `O=C(NO)c1cccc2ccccc12`, the viability is 84.7% (inactive).

Consider `Oc1ccc(CCNc2ccnc3ccccc23)cc1O`, for which the viability was 95.5% (inactive).

As to `CCCCOc1cccc(CC(=O)OC)c1`, the viability is 99.7% (inactive).

As to `CCCOc1ccc(CC(=O)O)cc1`, the viability was 81.1% (inactive).

Regarding `COC(=O)Cc1ccc(OCC(C)C)cc1`, the viability is 109% (inactive).

Take `O=C(NCc1ccc2c(c1)OCO2)C1CCN(S(=O)(=O)c2ccc(Br)s2)CC1`: the viability was 95.4% (inactive).

In the case of `CN(C)CCOc1ccc(CC(=O)O)cc1`, the viability was 98.8% (inactive).

For `CCCCOc1ccc(CNc2c(N(O)Cc3ccccc3)c(=O)c2=O)cc1`, the viability is 95.5% (inactive).

On to `Cc1ccc(CC(=O)NO)cc1`, for which the viability was 104% (inactive).

Consider `CCC(C)Oc1ccc(CC(=O)OC)cc1` (stereo unspecified), for which the viability is 93% (inactive).

`CN1CCN(CCc2ccc(O)c(O)c2)CC1`: the viability was 102% (inactive).

Take `CCCCOc1ccc(CC(=O)O)cc1`: the viability is 95.5% (inactive).

On to `CC(C)(C(=O)NO)c1ccccc1`, for which the viability was 104% (inactive).

As to `CCCOc1ccc(CC(=O)OC)cc1`, the viability was 100% (inactive).

On to `CCCCOc1ccc(CNc2c(N(C)O)c(=O)c2=O)cc1`, for which the viability is 91% (inactive).

As for `CCCCOc1ccc(C(C)(C)C(=O)O)cc1`, the viability was 98.2% (inactive).

Take `CCOc1ccc(CC(=O)NO)cc1`: the viability is 96.8% (inactive).

As to `CCCCOc1ccc(C(C)C(=O)OC)cc1` (stereo unspecified), the viability was 97.4% (inactive).

For the compound `COc1ccc(CC(=O)NO)cc1`, the viability was 102% (inactive).

Regarding `CC[C@H](C)[C@H](NS(=O)(=O)c1ccc(Br)s1)C(=O)NCc1ccc2c(c1)OCO2`, the viability was 107% (inactive).

Take `CN1CCN(CCCc2ccc(O)c(O)c2)CC1`: the viability is 96% (inactive).

`CCCCOc1ccc(C(C)(C)C(=O)NO)cc1`: the viability was 81.2% (inactive).

On to `CCCOc1ccc(CC(=O)NO)cc1`, for which the viability was 91.5% (inactive).

As for `CCCCOc1ccc(C(C)C(=O)O)cc1` (stereo unspecified), the viability is 90.8% (inactive).

`Oc1ccc(-c2csc(Nc3ncccn3)n2)cc1O`: the viability is 87.7% (inactive).

With `COc1ccc(CCCN2CCN(C)CC2)cc1OC`, the viability was 99.5% (inactive).

Consider `COC(=O)Cc1ccc(OCCN(C)C)cc1`, for which the viability is 98.9% (inactive).

Turning to `CN1CCN(c2nc(-c3ccc(O)c(O)c3)cs2)CC1`, the viability is 97.9% (inactive).

A further test concerns Vero E6 viability, CellTiter-Glo luminescence, 72 h. The test is described as above.
Details: not given
The procedure, abridged:
as §1
One may read the CC50 as the concentration giving 50% cytotoxicity. In the case of `COc1ccc(CCNC(c2ccccc2)c2ccccc2)cc1OC`, the CC50 was 45.8 µM.

As for `COc1ccc(CCNc2c3ccccc3nc3ccccc23)cc1OC`, the CC50 was 17.9 µM.

As for `CC[C@H](C)[C@H](NC(=O)c1ccc(C(C)(C)C)cc1)C(=O)NCc1ccc2c(c1)OCO2`, the CC50 was 38.2 µM.

As for `O=C(NCc1ccc(Cl)cc1)C1CCN(S(=O)(=O)c2ccc(Br)s2)CC1`, the CC50 was 21.8 µM.

For `O=C(Cc1ccc(OCc2ccccc2)cc1)NO`, the 50% cytotoxic concentration (CC50) was 48.5 µM.

As for `CCCCOc1ccc(C(C)C(=O)NO)cc1` (stereo unspecified), the CC50 was 40.8 µM.

Regarding `CCCCCCCCCC(=O)NO`, the 50% cytotoxic concentration (CC50) was 31 µM.

With `CC[C@H](C)[C@H](NS(=O)(=O)c1ccc(Br)s1)C(=O)NCc1ccc(Cl)cc1`, the CC50 is 46.4 µM.

`CCCCOc1ccc(CCC(=O)NO)cc1`: the CC50 is 34.1 µM.

Regarding `CN(O)C(=O)Cc1ccc(OCc2ccccc2)cc1`, the CC50 is 32.5 µM.

On to `O=C(Cc1ccc(Oc2ccccc2)cc1)NO`, for which the CC50 was 45 µM.

Take `CCc1ccc(NC(=O)Cc2nc(-c3ccc(O)c(O)c3)cs2)cc1`: the CC50 was 42.2 µM.

On to `CCCCOc1ccc(CN(O)C(=O)c2ccccc2)cc1`, for which the CC50 was 20.9 µM.

`Oc1ccc(CCNC(c2ccccc2)c2ccccc2)cc1O`: the half-maximal cytotoxic concentration (CC50) was 38.7 µM.

For `COc1ccc(CCN(C)c2c3ccccc3nc3ccccc23)cc1OC`, the half-maximal cytotoxic concentration (CC50) was 40.8 µM.

`Oc1ccc(CCNc2c3ccccc3nc3ccccc23)cc1O`: the half-maximal cytotoxic concentration (CC50) was 45.4 µM.

`CCCCOc1ccc(CC(=O)N(C)O)cc1`: the CC50 is 44.6 µM.
